We go through 9 compounds from ChEMBL document CHEMBL3228007, “Ergot alkaloids. Synthesis of nitrosourea derivatives of ergolines as potential anticancer agents” (J Med Chem, 1979).

Data set [1] relates to Mus musculus. The experiment in a line: Toxicity in mouse allografted with mouse L1210 cells assessed as change in body weight at 6.25 mg/kg relative to control. Format: organism-based. More on the design: dose 6.25 mg/kg. As to conditions: in vivo; call rule not given here. The procedure, abridged:
(§1)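 Mice bearing L1210 leukemia, six per dose group, given compound as a suspension across a range of mg/kg doses. Antitumor read-out is T/C, with cures per group recorded. Toxicity is judged by body weight loss, with loss over 4 g flagged.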

The test system of data set [2] is Mus musculus. Description: Toxicity in mouse allografted with mouse L1210 cells assessed as survival at 12.5 mg/kg. Format: organism-based. The arrangement: dose 12.5 mg/kg. As to conditions: in vivo. The procedure, abridged: as §1
Data set [3] has as its system L1210. Description: Antitumor activity against mouse L1210 cells allografted in mouse assessed as tumor growth inhibition at 12.5 mg/kg relative to control. In kind it is functional. A digest of the protocol: as §1
Data set [4] deals with Mus musculus. The experiment in a line: Toxicity in mouse allografted with mouse L1210 cells assessed as survival at 50 mg/kg. In kind it is organism-based. More on the design: dose 50 mg/kg. As to conditions: in vivo. The procedure, abridged:
as §1

The subject of data set [5] is Mus musculus. Description: Toxicity in mouse allografted with mouse L1210 cells assessed as change in body weight at 12.5 mg/kg relative to control. In kind it is organism-based. More on the design: dose 12.5 mg/kg. As to conditions: in vivo. A digest of the protocol:
as §1

The subject of data set [6] is Mus musculus. The experiment in a line: Toxicity in mouse allografted with mouse L1210 cells assessed as survival at 6.25 mg/kg. Format: organism-based. More on the design: dose 6.25 mg/kg. As to conditions: in vivo. A digest of the protocol:
as §1

In data set [7] the test system is Mus musculus. The experiment in a line: Toxicity in mouse allografted with mouse L1210 cells assessed as change in body weight at 25 mg/kg relative to control. In kind it is organism-based. The arrangement: dose 25 mg/kg. As to conditions: in vivo. A digest of the protocol:
as §1

The subject of data set [8] is L1210. The experiment in a line: Antitumor activity against mouse L1210 cells allografted in mouse assessed as tumor growth inhibition at 6.25 mg/kg relative to control. In kind it is functional. The procedure, abridged:
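L1210 leukemia in mice, six per group; compound given as a suspension across a range of dose levels; activity expressed as T/C, with cures and weight loss recorded.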

The test system of data set [9] is Mus musculus. The experiment in a line: Toxicity in mouse allografted with mouse L1210 cells assessed as change in body weight at 50 mg/kg relative to control. Format: organism-based. As to conditions: in vivo. The arrangement: dose 50 mg/kg. A digest of the protocol: as §1
Data set [10] relates to Mus musculus. Description: Toxicity in mouse allografted with mouse L1210 cells assessed as change in body weight at 100 mg/kg relative to control. In kind it is organism-based. More on the design: dose 100 mg/kg. As to conditions: in vivo. The procedure, abridged:
as §1

The test system of data set [11] is L1210. Description: Antitumor activity against mouse L1210 cells allografted in mouse assessed as tumor growth inhibition at 25 mg/kg relative to control. Format: functional. A digest of the protocol: as §1
For data set [12], the system named is Mus musculus. Description: Toxicity in mouse allografted with mouse L1210 cells assessed as survival at 25 mg/kg. The arrangement: dose 25 mg/kg. In kind it is organism-based. As to conditions: in vivo. A digest of the protocol:
as §1

The test system of data set [13] is L1210. Description: Antitumor activity against mouse L1210 cells allografted in mouse assessed as tumor growth inhibition at 50 mg/kg relative to control. Format: functional. A digest of the protocol: as §1
For another data set, the species on record is Rattus norvegicus. The experiment in a line: Inhibition of prolactin release in rat at 10 ug relative to control. Format: functional.
Data set [14] has as its system Mus musculus. The experiment in a line: Toxicity in mouse allografted with mouse L1210 cells assessed as change in body weight at 200 mg/kg relative to control. In kind it is organism-based. More on the design: dose 200 mg/kg. As to conditions: in vivo. The procedure, abridged:
as §1

Data set [15] deals with Mus musculus. Description: Toxicity in mouse allografted with mouse L1210 cells assessed as change in body weight at 400 mg/kg relative to control. More on the design: dose 400 mg/kg. Format: organism-based. As to conditions: in vivo. The procedure, abridged:
as §1

Data set [16] relates to Mus musculus. Description: Toxicity in mouse allografted with mouse L1210 cells assessed as survival at 100 mg/kg. As to conditions: in vivo. The arrangement: dose 100 mg/kg. In kind it is organism-based. The procedure, abridged:
as §1

For data set [17], the system named is Mus musculus. The experiment in a line: Toxicity in mouse allografted with mouse L1210 cells assessed as survival at 200 mg/kg. As to conditions: in vivo. Format: organism-based. More on the design: dose 200 mg/kg. The procedure, abridged: as §1
The subject of data set [18] is L1210. Description: Antitumor activity against mouse L1210 cells allografted in mouse assessed as tumor growth inhibition at 200 mg/kg relative to control. In kind it is functional. The procedure, abridged:
as §1

In data set [19] the test system is L1210. The experiment in a line: Antitumor activity against mouse L1210 cells allografted in mouse assessed as tumor growth inhibition at 100 mg/kg relative to control. In kind it is functional. The procedure, abridged:
as §1

Data set [20] relates to Mus musculus. The experiment in a line: Toxicity in mouse allografted with mouse L1210 cells assessed as survival at 400 mg/kg. More on the design: dose 400 mg/kg. Format: organism-based. As to conditions: in vivo. The procedure, abridged:
as §1

For data set [21], the system named is P388. The experiment in a line: Antitumor activity against mouse P388 cells allografted in mouse assessed as tumor growth inhibition at 50 mg/kg relative to control. Format: functional.
In data set [22] the test system is Mus musculus. Description: Toxicity in mouse allografted with mouse P388 cells assessed as change in body weight at 50 mg/kg relative to control. In kind it is organism-based. The arrangement: dose 50 mg/kg. As to conditions: in vivo.
The test system of data set [23] is Mus musculus. Description: Toxicity in mouse allografted with mouse P388 cells assessed as survival at 100 mg/kg. In kind it is organism-based. The arrangement: dose 100 mg/kg. As to conditions: in vivo.
The subject of data set [24] is P388. Description: Antitumor activity against mouse P388 cells allografted in mouse assessed as tumor growth inhibition at 25 mg/kg relative to control. Format: functional.
The subject of data set [25] is L1210. The experiment in a line: Antitumor activity against mouse L1210 cells allografted in mouse assessed as tumor growth inhibition at 400 mg/kg relative to control. Format: functional. A digest of the protocol:
as §1

In data set [26] the test system is P388. The experiment in a line: Antitumor activity against mouse P388 cells allografted in mouse assessed as tumor growth inhibition at 100 mg/kg relative to control. In kind it is functional.
The subject of data set [27] is Mus musculus. Description: Toxicity in mouse allografted with mouse P388 cells assessed as survival at 50 mg/kg. Format: organism-based. More on the design: dose 50 mg/kg. As to conditions: in vivo.
Data set [28] relates to Mus musculus. The experiment in a line: Toxicity in mouse allografted with mouse P388 cells assessed as survival at 25 mg/kg. Format: organism-based. More on the design: dose 25 mg/kg. As to conditions: in vivo.
The test system of data set [29] is Mus musculus. Description: Toxicity in mouse allografted with mouse P388 cells assessed as change in body weight at 25 mg/kg relative to control. Format: organism-based. More on the design: dose 25 mg/kg. As to conditions: in vivo.
Data set [30] relates to Mus musculus. Description: Toxicity in mouse allografted with mouse P388 cells assessed as change in body weight at 100 mg/kg relative to control. Format: organism-based. More on the design: dose 100 mg/kg. As to conditions: in vivo.

In general, T/C refers to the result in the treated group divided by that in the control group, in per cent. As to `C[C@H]1CC[C@H](NC(=O)N(CCCl)N=O)CC1`, the Activity in the data set on Mus musculus [1] is given as 0.4 g; in the data set on Mus musculus [2] it was “Not Active”; in the data set with Mus musculus [4] it was “Non-toxic”; with Mus musculus [5] it was -0.2 g; with Mus musculus [6] it was “Non-toxic”; with Mus musculus [7], -3.4 g. Further, the Activity in the data set on Mus musculus [9] is -4.8 g; in the data set with Mus musculus [10] it was -6.6 g; in the data set on Mus musculus [12] it was “Non-toxic”. The T/C with L1210 [3] is 256%; with L1210 [8], 187%; with L1210 [11], 301%; in the data set on L1210 [13] it was 327%.
Take `CN1C[C@H](N)C[C@@H]2c3cccc4[nH]cc(c34)C[C@H]21`: the “inhibition (INH)” value in the data set listed under Rattus norvegicus is listed as 57%.
On to `CN1C[C@H](NC(=O)N(CCCl)N=O)C[C@@H]2c3cccc4[nH]cc(c34)C[C@H]21`, for which the T/C in the data set on L1210 [3] is given as 119%; in the data set on L1210 [18], 390%; with L1210 [11], 137%; in the data set on L1210 [19], 248%; with L1210 [13], 154%. In addition, the Activity entry is on record as “Non-toxic” in the data set on Mus musculus [4]; -6 g in the data set on Mus musculus [14]; -7.6 g with Mus musculus [15]; -1.2 g with Mus musculus [5]; -1.4 g in the data set with Mus musculus [7]; “Non-toxic” in the data set on Mus musculus [16]. The Activity entry in the data set with Mus musculus [17] is reported as “Non-toxic”; in the data set with Mus musculus [9], -2.8 g; in the data set on Mus musculus [10], -4 g; in the data set on Mus musculus [20] it was “Non-toxic”; in the data set with Mus musculus [12] it was “Non-toxic”. Further, the “inhibition (INH)” value in the data set listed under Rattus norvegicus came out at 28%.
Consider `CN1C[C@H](NC(=O)N(CCCl)N=O)C[C@@H]2c3cccc4c3c(cn4N=O)C[C@H]21`, for which the T/C was 166% in the data set with P388 [21]; 105% with L1210 [3]; 137% in the data set on P388 [24]; 289% with L1210 [25]; 201% in the data set with P388 [26]; 164% in the data set with L1210 [18]. Moreover, the values for the T/C in the data set on L1210 [11], in the data set with L1210 [19] and with L1210 [13] were 117%, 144% and 121%, respectively. In addition, the Activity with Mus musculus [22] is listed as 0 g; with Mus musculus [4], “Non-toxic”; in the data set with Mus musculus [14], -5.2 g; in the data set on Mus musculus [15], -6.4 g; in the data set with Mus musculus [5], -1.2 g; in the data set with Mus musculus [23] it was “Non-toxic”. The Activity in the data set on Mus musculus [7] was -1.8 g; in the data set with Mus musculus [16], “Non-toxic”; in the data set with Mus musculus [17], “Non-toxic”; in the data set on Mus musculus [9], -2.2 g; in the data set with Mus musculus [10], -3.4 g; in the data set with Mus musculus [27] it was “Non-toxic”. The Activity entry in the data set on Mus musculus [20] is “Non-toxic”; with Mus musculus [28] it was “Non-toxic”; in the data set with Mus musculus [12], “Non-toxic”; in the data set on Mus musculus [29], -0.4 g; in the data set with Mus musculus [30], -1.8 g. The “inhibition (INH)” value in the data set listed under Rattus norvegicus worked out at 17%.
As for `CN1CC(CO)=C[C@@H]2c3cccc4c3c(cn4N=O)C[C@H]21`, in the data set listed under Rattus norvegicus, the “inhibition (INH)” value was determined as 36%.
On the same count and under the same terms, the value for `CN1CC(COC(=O)NCCCl)=C[C@@H]2c3cccc4[nH]cc(c34)C[C@H]21` was 87%; that for `CN1CC(CO)=C[C@@H]2c3cccc4[nH]cc(c34)C[C@H]21` was 71%; that for `CC(C)[C@H]1C(=O)N2CCC[C@H]2[C@]2(O)O[C@](NC(=O)[C@@H]3C=C4c5cccc6[nH]cc(c56)C[C@H]4N(C)C3)(C(C)C)C(=O)N12` [ERGOCORNINE] was 88%.
Same read-out and setting: the value for `CN1C[C@H](CC#N)C[C@@H]2c3cccc4[nH]c(Cl)c(c34)C[C@H]21` [LERGOTRILE] was 71%.
